From PubChem BioAssay
Only some compounds are listed: those with a hit (about 5.8% of all), similar ones and a draw of the others.
IDH1 R132H inh: IDH1 R132H (human) inhibition. inhibition, % at 10 µM. 70,000 tested, 0.18% active. IDH1 R132H reductase, diaphorase/resazurin fluorescence, 60 min. AID 624101; in the data active = inhibition above about 34%; inconclusive = no clear call, values can overlap the other calls; inactive = below about 11%
Target sequence (O75874 whole entry R132H): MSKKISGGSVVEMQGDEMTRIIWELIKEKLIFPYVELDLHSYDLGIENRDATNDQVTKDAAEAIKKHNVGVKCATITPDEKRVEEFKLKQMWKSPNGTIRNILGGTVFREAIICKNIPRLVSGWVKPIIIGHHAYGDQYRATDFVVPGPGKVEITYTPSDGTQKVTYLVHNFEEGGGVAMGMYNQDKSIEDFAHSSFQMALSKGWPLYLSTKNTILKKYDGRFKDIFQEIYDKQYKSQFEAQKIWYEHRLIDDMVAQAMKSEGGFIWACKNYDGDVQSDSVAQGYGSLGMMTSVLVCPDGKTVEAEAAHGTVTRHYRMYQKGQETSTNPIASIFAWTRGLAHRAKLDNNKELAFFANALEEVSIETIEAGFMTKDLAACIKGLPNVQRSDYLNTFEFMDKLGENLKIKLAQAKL
KDM4C inh: inhibitors of human demethylase GASC-1 KDM4C; Q9H3R0; inhibition, % at 12.5 µM; 96,000 tested, 0.15% active; GST-KDM4C 2-372, H3K9me3 peptide, LANCE TR-FRET;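 active = mean replicate inhibition above about 25%, with at least 55% of replicates also reaching it, limit read from the data, passing the limit was not always enough; inconclusive = only one of those two conditions met; inactive = neither condition met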
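System – N-terminal GST-fused human GASC-1 (KDM4C) fragment, residues 2-372 · Input – enzyme final amount 10 nM · Technique – LANCE TR-FRET, Eu antibody, ULight-streptavidin, EDTA, ex 340 nm, em 618/671 nm · Medium – HEPES buffer, pH 7.5, plus ascorbate · Incubation – enzyme reaction 30 min, then detection 60 min, both room temperature · Reagent – H3K9me3 peptide with Fe(II)/2OG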
Pf Dd2 growth: P. falciparum Dd2 growth inhibition. SYBR Green, 72 h; hits give low values. activity change, % at 10 µM. 94,000 tested, 2.3% active. AID 1159554; in the data active = activity change below about -80%; inconclusive = no clear call, values can overlap the other calls
T cruzi growth-1: T. cruzi proliferation inhibition; T. cruzi beta-gal in NIH3T3, GalScreen luminescence, 90 h; inhibition, % at 8.34 µM; 77,000 tested, 5.9% active;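 active = mean inhibition above about 93%, with at least 55% of replicates each passing it, limit read from the data, passing the limit was not always enough; inconclusive = only one of those two conditions holds; inactive = neither condition holds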
T cruzi growth-2: Trypanosoma cruzi proliferation inhibition; shares compounds with T cruzi growth-1; T. cruzi beta-gal in NIH3T3, GalScreen luminescence, 90 h; inhibition, % at 8.35 µM; 5,600 tested, 72% active;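 active = mean replicate inhibition above about 95% and at least 55% of replicates individually reaching it, limit read from the data; inconclusive = only one of the two criteria is met; inactive = neither criterion is met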
T cruzi growth-3: Trypanosoma cruzi proliferation inhibition; inhibition, % at 2.09 µM; 5,600 tested, 21% active; T. cruzi beta-gal in NIH3T3, GalScreen luminescence, 90 h; shares compounds with T cruzi growth-1;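 active = mean inhibition above about 95%, with at least 55% of replicates also reaching it, limit read from the data; inconclusive = meets just one of the two conditions; inactive = meets neither condition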
3T3 cytotox: NIH/3T3 (mouse) viability loss | shares compounds with T cruzi growth-1 | NIH/3T3 viability, CellTiter-Glo ATP luminescence, 90 h | cytotoxicity (signal decrease), % at 8.35 µM | 5,600 tested, 14% active;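 active = mean signal decrease across replicates above about 35% based on untreated-well scatter, with enough replicates individually passing, limit read from the data; inconclusive = no rule stated though some were filed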
NIH3T3 tox 2: kills mouse NIH/3T3 fibroblasts; shares compounds with T cruzi growth-1; NIH/3T3 viability, CellTiter-Glo ATP luminescence, 90 h; inhibition, % at 24.9 µM; 5,600 tested, 56% active; AID 651744;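 active = mean loss of cell viability signal at or above a set limit, and enough replicates individually reaching it; inconclusive = meets only the mean limit or only the replicate share; inactive = meets neither condition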
Of the large screens only hits and unclear results are named; the others gave an inactive call (follow-up assays come after a bar, where shown).

O=S(=O)(Cc1ccccc1)N1CCCCN2[C@H](CO)[C@@H](c3ccc(-c4ccccc4)cc3)[C@@H]2C1	T cruzi growth-1 114 (no result: IDH1 R132H inh) | T cruzi growth-2 102 | T cruzi growth-3 103 | 3T3 cytotox inconclusive | NIH3T3 tox 2 101
CCc1cnc(N2[C@@H](C#N)[C@@H](c3ccc(C4=CCCC4)cc3)[C@@H]2CO)s1	T cruzi growth-1 96.1 (no result: IDH1 R132H inh) | T cruzi growth-2 104.7 | T cruzi growth-3 inactive | 3T3 cytotox inactive | NIH3T3 tox 2 42.2
CCCN(C)C[C@@H]1Oc2cc(C#CC(C)C)ccc2S(=O)(=O)N([C@@H](C)CO)C[C@H]1C	T cruzi growth-1 102 | T cruzi growth-2 111 | T cruzi growth-3 inactive | 3T3 cytotox inactive | NIH3T3 tox 2 104
O=C(C[C@H]1CC[C@H]2[C@@H](COC[C@H](O)CN2Cc2cccc(Cl)c2)O1)N1CCCCC1	T cruzi growth-1 122 (no result: IDH1 R132H inh) | T cruzi growth-2 inactive | T cruzi growth-3 inactive | 3T3 cytotox inactive | NIH3T3 tox 2 inactive
COc1ccc2c3c([nH]c2c1)[C@@H](CO)N(C(=O)c1ccc(F)cc1)CC31CN(Cc2cccnc2)C1	none (no result: IDH1 R132H inh, T cruzi growth-1)
CO[C@@H]1CN(C)C(=O)c2cc(NC(=O)c3ccccc3F)ccc2OC[C@H](C)N(C(=O)c2ccccc2F)C[C@@H]1C	Pf Dd2 growth -83, T cruzi growth-1 102 | T cruzi growth-2 inactive | T cruzi growth-3 inactive | 3T3 cytotox inactive | NIH3T3 tox 2 40
C[C@@H]1CN([C@H](C)CO)S(=O)(=O)c2ccc(C#CCC3CCCC3)cc2O[C@H]1CN(C)C	none
CCC(=O)N1C[C@H]2[C@@H](c3ccccc31)[C@H](CO)N2C(=O)CC	T cruzi growth-1 104.4 (no result: IDH1 R132H inh) | T cruzi growth-2 inactive | T cruzi growth-3 inactive | 3T3 cytotox inactive | NIH3T3 tox 2 inactive
C[C@H]1CN([C@@H](C)CO)C(=O)Cc2cc(NC(=O)Nc3cccc4ccccc34)ccc2O[C@H]1CN(C)Cc1ccc(Oc2ccccc2)cc1	none
C[C@@H]1CN([C@@H](C)CO)C(=O)Cc2cc(N(C)C)ccc2O[C@@H]1CN(C)Cc1ccc(C(F)(F)F)cc1	none
CO[C@@H]1CN(C)C(=O)c2ccc(NC(=O)c3ccccc3F)cc2OC[C@@H](C)N(CC2CC2)C[C@H]1C	none
COc1ccc(C#Cc2ccc3c(c2)[C@@H]2[C@@H](CCN2C(=O)c2ccccc2F)[C@H](CO)N3C)cc1	T cruzi growth-1 inconclusive (no result: IDH1 R132H inh) | T cruzi growth-2 110.6 | T cruzi growth-3 inconclusive | 3T3 cytotox inactive | NIH3T3 tox 2 54.2
O=C(C1CCCCC1)N1CC[C@@H]2[C@H]1c1cc(C#Cc3ccc(F)cc3)ccc1N[C@@H]2CO	T cruzi growth-1 106 (no result: IDH1 R132H inh) | T cruzi growth-2 104 | T cruzi growth-3 inactive | 3T3 cytotox inactive | NIH3T3 tox 2 104
C[C@@H]1CCCCO[C@@H](CN(C)Cc2ccc(Cl)c(Cl)c2)[C@@H](C)CN([C@@H](C)CO)C(=O)c2cc(NC(=O)Nc3ccccc3)ccc2O1	none (no result: IDH1 R132H inh)
CC=Cc1ccc2n(c1=O)C[C@@H]1[C@@H](CO)[C@H](C(=O)NCC3CC3)[C@H]2N1Cc1ccncc1 (mixture of isomers)	none (no result: IDH1 R132H inh, Pf Dd2 growth)
O=S(=O)(Cc1ccccc1)N1CCCCN2[C@H](CO)[C@H](c3ccc(-c4ccncc4)cc3)[C@@H]2C1	none (no result: IDH1 R132H inh)
O=C(C1CCCC1)N1CCCCN2[C@H](CO)[C@H](c3ccc(C#CC4(O)CCCC4)cc3)[C@@H]2C1	T cruzi growth-1 103 (no result: IDH1 R132H inh, KDM4C inh) | T cruzi growth-2 99 | T cruzi growth-3 inactive | 3T3 cytotox inactive | NIH3T3 tox 2 inactive
